This note sets out measurements from ChEMBL document CHEMBL2203235, “Optimization of a natural product-based class of γ-secretase modulators” (J Med Chem, 2012).

The subject of series [1] is CHO-2B7. The series can be described thus: Modulation of gamma secretase in CHO-2B7 cells assessed as reduction in amyloid beta 40 level at 20 uM after 5 hrs by MSD ELISA. Also on record: scale not given: the % may be the effect or the level left. To be noted: Cricetulus griseus. In kind it is cell-based. (ELISA stands for enzyme-linked immunosorbent assay.)
A short description of series [2]: (§1) Metabolic stability in human liver microsomes assessed as compound remaining at 1 uM at 60 mins by LC/MS/MS analysis in absence of NADPH. Type of series: ADME, Microsome. To be noted: liver microsomes, read-out: Stability. In outline:
(§2)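 Human liver microsomes were run without NADPH as a qualitative read of susceptibility to enzymatic hydrolysis. The read-out was percent parent remaining at 60 min.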
On the technique in general: Liver microsomes are vesicles of endoplasmic reticulum, rich in cytochrome P450 enzymes.

Series [3] in a line: Modulation of gamma secretase in CHO-2B7 cells assessed as reduction in amyloid beta 42 level after 5 hrs by MSD ELISA. In kind it is cell-based. Particulars: Cricetulus griseus, CHO-2B7, 5 h.
Series [4] concerns Liver microsomes. As to the kind of experiment: Metabolic stability in human liver microsomes at 1 uM after 60 mins by LC/MS/MS analysis. To be noted: 1 h.
Series [5] can be described thus: Modulation of gamma secretase in CHO-2B7 cells assessed as reduction in amyloid beta 40 level after 5 hrs by MSD ELISA. In kind it is cell-based. To be noted: Cricetulus griseus, CHO-2B7, 5 h.
Series [6] has as its system Liver microsomes. The description is as §1. Type of series: ADME, Microsome. Particulars: microsomes, 1 h, 1 µM. Summed up:
as §2

Series [7] relates to CHO-2B7. The series can be described thus: Modulation of gamma secretase in CHO-2B7 cells assessed as reduction in amyloid beta 42 level at 20 uM after 5 hrs by MSD ELISA. Type of series: cell-based. Details: scale not given: the % may be the effect or the level left. Particulars: Cricetulus griseus.

As usually defined, the IC50 is the point on the concentration scale where inhibition reaches its midpoint.

Consider `C[C@@H]1C[C@H](COC(=O)N(C)C)O[C@H]2[C@H]1[C@@]1(C)CC[C@@]34C[C@@]35CC[C@H](O[C@H]3CN(C(=O)CC6CC6)CCO3)C(C)(C)[C@@H]5CC[C@H]4[C@]1(C)[C@H]2O`, for which the Activity in the series on CHO-2B7 [1] is 63%. For the same molecule, the remaining at 1 h, 1 µM in series [2] is 81%. In series [3], the IC50 was 1200 nM.
For the molecule `CC(C)[C@@H](OC(=O)N1CCC1)[C@H]1C[C@@H](C)[C@H]2[C@H](O1)[C@H](O)[C@@]1(C)[C@@H]3CC[C@H]4C(C)(C)[C@@H](OC(=O)NC5CNC5)CC[C@@]45C[C@@]35CC[C@]21C`, the Stability entry in the series on Liver microsomes [4] is “Stable”; in the series with Liver microsomes [6], 127%. The values for the IC50 in series [5] and in series [3] were 2600 nM and 100 nM, respectively.
Take `CNC(=O)O[C@H](C(C)C)[C@H]1C[C@@H](C)[C@H]2[C@H](O1)[C@H](O)[C@@]1(C)[C@@H]3CC[C@H]4C(C)(C)[C@@H](OC(=O)N5CCC5)CC[C@@]45C[C@@]35CC[C@]21C`: the Activity in the series with CHO-2B7 [1] is 47%. In addition, the Stability with Liver microsomes [6] was 152%. Besides, the IC50 in series [3] turned out to be 17000 nM.
For the molecule `COC(=O)OC[C@H]1C[C@@H](C)[C@H]2[C@H](O1)[C@H](O)[C@@]1(C)[C@@H]3CC[C@H]4C(C)(C)[C@@H](O[C@H]5CN(C(=O)CC6CC6)CCO5)CC[C@@]45C[C@@]35CC[C@]21C`, the Activity with CHO-2B7 [1] stood at 46%. The remaining at 1 h, 1 µM in series [2] turned out to be 59%. Moreover, the IC50 in series [3] turned out to be 330 nM.
Regarding `CC(C)[C@@H](OC(=O)N1CCC1)[C@H]1C[C@@H](C)[C@H]2[C@H](O1)[C@H](O)[C@@]1(C)[C@@H]3CC[C@H]4C(C)(C)[C@@H](OC(N)=O)CC[C@@]45C[C@@]35CC[C@]21C`, the Stability in the series with Liver microsomes [6] was 150%.
Turning to `CC(=O)O[C@@H]([C@H]1C[C@@H](C)[C@H]2[C@H](O1)[C@H](O)[C@@]1(C)[C@@H]3CC[C@H]4C(C)(C)[C@@H](O[C@H]5CN(C(=O)CC6CC6)CCO5)CC[C@@]45C[C@@]35CC[C@]21C)C(C)(C)O`, in the series with CHO-2B7 [1], the Activity amounted to 38%. For the same molecule, the remaining at 1 h, 1 µM in series [2] stood at 2%. The IC50 in series [3] is 130 nM.
In the case of `C[C@@H]1C[C@H]([C@H](O)C(C)(C)O)O[C@H]2[C@H]1[C@@]1(C)CC[C@@]34C[C@@]35CC[C@H](O[C@H]3CN(CC(N)=O)CCO3)C(C)(C)[C@@H]5CC[C@H]4[C@]1(C)[C@H]2O`, the Activity with CHO-2B7 [7] came to 0%. Moreover, the IC50 in series [3] is 60 nM.
For the molecule `CC(C)[C@@H](OC(=O)N(C)C)[C@H]1C[C@@H](C)[C@H]2[C@H](O1)[C@H](O)[C@@]1(C)[C@@H]3CC[C@H]4C(C)(C)[C@@H](OC(N)=O)CC[C@@]45C[C@@]35CC[C@]21C`, the IC50 in series [5] was determined as 19000 nM; in series [3], 920 nM. Moreover, in the series with Liver microsomes [6], the Stability is 131%.
In the case of `C[C@@H]1C[C@H]([C@H](O)C(C)(C)O)O[C@H]2[C@H]1[C@@]1(C)CC[C@@]34C[C@@]35CC[C@H](O[C@H]3CN(C(=O)c6nccn6C)CCO3)C(C)(C)[C@@H]5CC[C@H]4[C@]1(C)[C@H]2O`, the Activity in the series on CHO-2B7 [7] is 5%. In addition, the IC50 in series [3] was determined as 130 nM.
With `CC(C)[C@@H](OC(=O)N1CCC1)[C@H]1C[C@@H](C)[C@H]2[C@H](O1)[C@H](O)[C@@]1(C)[C@@H]3CC[C@H]4C(C)(C)[C@@H](OC(=O)N5CCC5)CC[C@@]45C[C@@]35CC[C@]21C`, the Stability result with Liver microsomes [4] is reported as “Stable”; in the series with Liver microsomes [6] it was 158%. Besides, the IC50 in series [5] was determined as 10000 nM; in series [3], 470 nM.
As for `CCO[C@@H]([C@H]1C[C@@H](C)[C@H]2[C@H](O1)[C@H](O)[C@@]1(C)[C@@H]3CC[C@H]4C(C)(C)[C@@H](OC(=O)NCCNS(=O)(=O)C(F)(F)F)CC[C@@]45C[C@@]35CC[C@]21C)C(C)(C)O`, the Stability result with Liver microsomes [4] is given as “Stable”. The Activity in the series on CHO-2B7 [1] was 13%. Further, the IC50 in series [3] came out at 710 nM.
Turning to `CNC(=O)O[C@H](C(C)C)[C@H]1C[C@@H](C)[C@H]2[C@H](O1)[C@H](O)[C@@]1(C)[C@@H]3CC[C@H]4C(C)(C)[C@@H](OC(N)=O)CC[C@@]45C[C@@]35CC[C@]21C`, the Activity in the series with CHO-2B7 [1] is 40%. In addition, the remaining at 1 h, 1 µM in series [2] is 117%. Further, in series [3], the IC50 was found to be 950 nM.
For `CCO[C@@H]([C@H]1C[C@@H](C)[C@H]2[C@H](O1)[C@H](O)[C@@]1(C)[C@@H]3CC[C@H]4C(C)(C)[C@@H](OC(=O)NC)CC[C@@]45C[C@@]35CC[C@]21C)C(C)(C)O`, the Stability result in the series with Liver microsomes [4] is given as “Stable”. Also, in the series with CHO-2B7 [1], the Activity stood at 47%. Further, the IC50 in series [3] was 360 nM.
For `CCO[C@@H]([C@H]1C[C@@H](C)[C@H]2[C@H](O1)[C@H](O)[C@@]1(C)[C@@H]3CC[C@H]4C(C)(C)[C@@H](OC(=O)N5CCNC(C(F)(F)F)C5)CC[C@@]45C[C@@]35CC[C@]21C)C(C)(C)O` (stereo partly drawn), in that order: “Stable”, 31% and 390 nM.
On to `CC(C)[C@@H](OC(=O)N1CCC1)[C@H]1C[C@@H](C)[C@H]2[C@H](O1)[C@H](O)[C@@]1(C)[C@@H]3CC[C@H]4C(C)(C)[C@@H](O[C@H]5CN(C(=O)CNS(=O)(=O)C(F)(F)F)CCO5)CC[C@@]45C[C@@]35CC[C@]21C`, for which the Stability entry in the series with Liver microsomes [4] is reported as “Stable”. In addition, the Activity in the series on CHO-2B7 [1] turned out to be 49%. In addition, the half-maximal inhibitory concentration (IC50) in series [3] came to 1300 nM.
Turning to `CNC(=O)O[C@H](C(C)C)[C@H]1C[C@@H](C)[C@H]2[C@H](O1)[C@H](O)[C@@]1(C)[C@@H]3CC[C@H]4C(C)(C)[C@@H](OC(=O)N5CCOCC5)CC[C@@]45C[C@@]35CC[C@]21C`, the Activity in the series with CHO-2B7 [1] was found to be 17%. In the series with Liver microsomes [6], the Stability amounted to 139%. Further, the IC50 in series [3] was found to be 4600 nM.
Consider `CC(C)[C@@H](OC(N)=O)[C@H]1C[C@@H](C)[C@H]2[C@H](O1)[C@H](O)[C@@]1(C)[C@@H]3CC[C@H]4C(C)(C)[C@@H](OC(=O)N5CCOCC5)CC[C@@]45C[C@@]35CC[C@]21C`, for which the Activity in the series with CHO-2B7 [1] was found to be 32%. The Stability in the series on Liver microsomes [6] was found to be 130%. For the same molecule, the half-inhibitory concentration (IC50) in series [3] was found to be 3400 nM.
Consider `CC(C)[C@@H](OC(=O)N(C)C)[C@H]1C[C@@H](C)[C@H]2[C@H](O1)[C@H](O)[C@@]1(C)[C@@H]3CC[C@H]4C(C)(C)[C@@H](OC(=O)N5CCOCC5)CC[C@@]45C[C@@]35CC[C@]21C`, for which the Activity in the series on CHO-2B7 [1] came out at 17%. The remaining at 1 h, 1 µM in series [2] is 118%. The IC50 in series [3] is 7400 nM.
For `CC(C)[C@@H](OC(N)=O)[C@H]1C[C@@H](C)[C@H]2[C@H](O1)[C@H](O)[C@@]1(C)[C@@H]3CC[C@H]4C(C)(C)[C@@H](OC(=O)NC5CNC5)CC[C@@]45C[C@@]35CC[C@]21C`, the IC50 is 4000 nM in series [5] and 160 nM in series [3]. Also, in the series with Liver microsomes [6], the Stability is listed as 121%.
For the molecule `CC(C)[C@@H](OC(=O)N1CCC1)[C@H]1C[C@@H](C)[C@H]2[C@H](O1)[C@H](O)[C@@]1(C)[C@@H]3CC[C@H]4C(C)(C)[C@@H](OC(=O)N5CCC(F)(F)CC5)CC[C@@]45C[C@@]35CC[C@]21C`, the Stability result with Liver microsomes [4] was “Stable”. Further, the Activity in the series on CHO-2B7 [1] was 12%. Also, in series [3], the IC50 worked out at 9100 nM.
